This is an account of results in ChEMBL document CHEMBL1128711, “Calcium entry blockers and activators: conformational and structural determinants of dihydropyrimidine calcium channel modulators” (J Med Chem, 1995).

As a reminder, the EC50 is the concentration giving half of the maximal effect. As a reminder, the IC50 is the midpoint of a concentration-inhibition curve. Low readings indicate greater potency in that assay, high ones weaker potency in that assay.

Where only a bound is given, the exact number is not on record here.

The species entered for assay [1] is Oryctolagus cuniculus. Description: In vitro contraction of rabbit aorta strips. The assay is classed as functional, organism-based. An outline of the steps:
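Rabbit aortic strips first contracted with 110 mM KCl to check viability and set maximal force. After washout and full relaxation, strips were equilibrated in 10 mM KCl, then given cumulative concentrations of test compound. EC50 is the concentration giving 50% of the prior 110 mM KCl maximal force.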

The species entered for assay [2] is Oryctolagus cuniculus. As to the kind of experiment: In vitro inhibition of potassium-induced contractions in rabbit aorta strips. It is filed as functional, organism-based. An outline of the steps:
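Rabbit aortic strips contracted with 110 mM KCl (equimolar replacement of NaCl), then exposed to cumulative concentrations of test compound.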

In turn, `CSC1=NC2/C(=C(/O)OCCCCCSc3c2cccc3[N+](=O)[O-])C(C)=N1` (stereo not given) yielded an EC50 in the assay filed under Oryctolagus cuniculus [1] (Oryctolagus cuniculus, Aorta) of more than 30 µM. In addition, it took 0.036 µM to reach half-maximal inhibition in the assay listed under Oryctolagus cuniculus [2] (Oryctolagus cuniculus, Aorta) (IC50). With `CSC1=NC2/C(=C(/O)OCCCCCSc3ccccc32)C(C)=N1` (stereo in doubt; 15b), the 50% effective concentration (EC50) in the assay listed under Oryctolagus cuniculus [1] is 0.82 µM. The IC50 in the assay listed under Oryctolagus cuniculus [2] worked out at 3.9 µM. Take `CSC1=NC(c2cc([N+](=O)[O-])ccc2SC)C2=C(O)OCC2=N1` (stereo not given): the EC50 in the assay listed under Oryctolagus cuniculus [1] (Oryctolagus cuniculus, Aorta) was more than 30 µM. This molecule returned an IC50 in the assay filed under Oryctolagus cuniculus [2] (Oryctolagus cuniculus, Aorta) of more than 30 µM. As for `CSC1=NC2/C(=C(/O)OCCCCCSc3ccccc32)C(C)=N1` (stereo in doubt; 15b-A), in the assay filed under Oryctolagus cuniculus [1], the 50% effective concentration (EC50) is more than 30 µM. Moreover, half-maximal inhibition in the assay filed under Oryctolagus cuniculus [2] (IC50) required 0.1 µM. In the assay listed under Oryctolagus cuniculus [1] (Oryctolagus cuniculus, Aorta), `COC(=O)C1=C(C)N=C(SC)N[C@@H]1c1ccccc1SC` came in with an EC50 of more than 30 µM. 2.27 µM corresponded to half-maximal inhibition in the assay filed under Oryctolagus cuniculus [2] (Oryctolagus cuniculus, Aorta) (IC50). `CSC1=NC(c2cccc([N+](=O)[O-])c2SC)C2=C(O)OCC2=N1` (stereo not given) came in with a 50% effective concentration (EC50) in the assay listed under Oryctolagus cuniculus [1] (Oryctolagus cuniculus, Aorta) of more than 30 µM. This molecule also displayed a half-maximal inhibitory concentration (IC50) in the assay listed under Oryctolagus cuniculus [2] (Oryctolagus cuniculus, Aorta) of more than 30 µM. For the molecule `CSC1=NC(c2cccc([N+](=O)[O-])c2)C2=C(O)OCC2=N1` (stereo not given), in the assay listed under Oryctolagus cuniculus [1] (Oryctolagus cuniculus, Aorta), the EC50 was more than 30 µM. In the assay filed under Oryctolagus cuniculus [2] (Oryctolagus cuniculus, Aorta), this molecule gave an IC50 of more than 30 µM.

For `COC(=O)C1=C(C)N=C(SC)N[C@H]1c1ccccc1SC`, the EC50 in the assay filed under Oryctolagus cuniculus [1] (Oryctolagus cuniculus, Aorta) turned out to be 3.55 µM. Moreover, the concentration for half-maximal inhibition (IC50) in the assay listed under Oryctolagus cuniculus [2] (Oryctolagus cuniculus, Aorta) is more than 30 µM.

In the assay listed under Oryctolagus cuniculus [1] (Oryctolagus cuniculus, Aorta), `COC(=O)C1=C(C)N=C(SC)NC1c1cccc([N+](=O)[O-])c1` (stereo not given) registered an EC50 of more than 30 µM. For the same molecule, 2.5 µM corresponded to half-maximal inhibition in the assay listed under Oryctolagus cuniculus [2] (Oryctolagus cuniculus, Aorta) (IC50).

Consider `COC(=O)C1=C(C)N=C(SC)NC1c1ccccc1SC` (stereo not given), for which the EC50 in the assay filed under Oryctolagus cuniculus [1] (Oryctolagus cuniculus, Aorta) was more than 30 µM. In the assay listed under Oryctolagus cuniculus [2] (Oryctolagus cuniculus, Aorta), this molecule returned an IC50 of 20.6 µM. In the assay listed under Oryctolagus cuniculus [1] (Oryctolagus cuniculus, Aorta), `CCCCSc1ccccc1C1N=C(SC)NC2=C1C(=O)OC2` (stereo not given) displayed an EC50 of 17.3 µM. Further, in the assay filed under Oryctolagus cuniculus [2] (Oryctolagus cuniculus, Aorta), the concentration for half-maximal inhibition (IC50) was more than 30 µM. Take `COC(=O)C1=C(C)N=C(SC)NC1c1cc([N+](=O)[O-])ccc1SC` (stereo not given): the half-maximal effective concentration (EC50) in the assay filed under Oryctolagus cuniculus [1] (Oryctolagus cuniculus, Aorta) was more than 30 µM. The IC50 in the assay filed under Oryctolagus cuniculus [2] (Oryctolagus cuniculus, Aorta) worked out at 20 µM. `CSC1=NC2/C(=C(/O)OCCCCCSc3ccccc32)C(C)=N1` (stereo in doubt; 15b-B): in the assay filed under Oryctolagus cuniculus [1], the EC50 stood at 0.59 µM. This molecule also showed a concentration for half-maximal inhibition (IC50) in the assay listed under Oryctolagus cuniculus [2] of more than 30 µM. Take `CSC1=NC2/C(=C(/O)OCCCCCSc3ccc([N+](=O)[O-])cc32)C(C)=N1` (stereo not given): in the assay filed under Oryctolagus cuniculus [1] (Oryctolagus cuniculus, Aorta), the response was half-maximal at 2.9 µM (EC50). In the assay filed under Oryctolagus cuniculus [2] (Oryctolagus cuniculus, Aorta), this molecule gave an IC50 of 26 µM. `COC(=O)C1=C(C)N=C(SC)NC1c1cccc([N+](=O)[O-])c1SC` (stereo not given): the EC50 in the assay listed under Oryctolagus cuniculus [1] (Oryctolagus cuniculus, Aorta) is more than 30 µM. The molecule `CO/C(O)=C1\C(C)=NC(C)=C([N+](=O)[O-])[C@H]1c1ccccc1C(F)(F)F` registered an EC50 in the assay filed under Oryctolagus cuniculus [1] (Oryctolagus cuniculus, Aorta) of 0.046 µM. Besides, the midpoint of inhibition in the assay filed under Oryctolagus cuniculus [2] (Oryctolagus cuniculus, Aorta), the IC50, lay at 17.1 µM. In the assay listed under Oryctolagus cuniculus [1] (Oryctolagus cuniculus, Aorta), `COC(=O)C1=C(C)NC(C)=C(C(=O)OC)C1c1ccccc1[N+](=O)[O-]` [NIFEDIPINE] yielded a half-maximal effective concentration (EC50) of more than 30 µM. Besides, it took 0.019 µM to reach half-maximal inhibition in the assay listed under Oryctolagus cuniculus [2] (Oryctolagus cuniculus, Aorta) (IC50). The like results for `CSC1=NC(c2ccccc2SC)C2=C(O)OCC2=N1` (stereo not given) were, in that order, more than 30 µM and more than 30 µM.
